In brackets after ≈: the same amount, converted by molar mass. Activity calls are given as the source filed them. No cut-off for these calls is given here. Where a SMILES comes first, the peptide text is derived from it.
Experiments:
Spodoptera exigua [1] = assay: Insecticidal activity against beet armyworm eggs assessed as inhibition of insect growth at 28 degC after 6 days by lepidopteran diet assay; format: functional; conditions: 144 h
Summary of the method: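 Beet armyworm eggs (8-10 per well) on artificial diet in 96-well plates. Test samples were applied in acetone-water (50:50), dried onto the diet surface, and tested at 0.98-500 ppm (of diet weight) in 2-fold steps. Plates were incubated 6 days at 28 °C. Value is the minimum concentration inhibiting growth relative to untreated control.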

Trichoplusia ni [2] = assay: Insecticidal activity against 3/4th instar cabbage looper assessed as intoxication topically dosed at 5 ug/larva after 24 hrs by lepidopteran topical assay
Spodoptera exigua [3] = assay: Insecticidal activity against beet armyworm assessed as circling dosed by ingestion from leaf after 18 hrs by lepidopteran limited ingestion exposure assay; format: functional, organism-based
Spodoptera exigua [4] = assay: Insecticidal activity against fourth instar beet armyworm assessed as body tremors and partial paralysis after 1 hrs by BAW injection assay; format: functional, organism-based
Trichoplusia ni [5] = assay: Insecticidal activity against cabbage looper assessed as mortality dosed by ingestion from leaf after 24 hrs by lepidopteran limited ingestion exposure assay; format: functional
Summary of the method: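 Cabbage leaf disks (0.25 cm²) were each treated with 1 µL of a 5 mg/mL acetone solution and dried. Each disk was offered to one of six cabbage looper larvae for 24 h, held individually under ambient lab conditions. Solvent and untreated disk controls were included. Afterwards, mortality, intoxication symptoms and disk consumption were noted, and larvae were given artificial diet.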

Spodoptera exigua [6] = assay: Insecticidal activity against 3/4th instar beet armyworm assessed as intoxication and mortality topically dosed at 5 ug/larva after 24 hrs by lepidopteran topical assay
Trichoplusia ni [7] = assay: Insecticidal activity against cabbage looper assessed as body tremors dosed by ingestion from leaf after 18 hrs by lepidopteran limited ingestion exposure assay; format: functional, organism-based
Spodoptera exigua [8] = assay: Insecticidal activity against 3/4th instar beet armyworm assessed as intoxication and mortality topically dosed at 2.5 ug/larva after 24 hrs by lepidopteran topical assay; format: functional, organism-based
Spodoptera exigua [9] = assay: Insecticidal activity against fourth instar beet armyworm assessed as body tremors and partial paralysis after 3 to 6 hrs by BAW injection assay; format: functional
Trichoplusia ni [10] = assay: Insecticidal activity against 3/4th instar cabbage looper assessed as intoxication topically dosed at 2.5 ug/larva after 24 hrs by lepidopteran topical assay; format: functional
Spodoptera exigua [11] = assay: Insecticidal activity against fourth instar beet armyworm assessed as body tremors and partial paralysis after 24 hrs by BAW injection assay; format: functional, organism-based
Summary of the method: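 Six fourth-instar beet armyworm were each injected with 0.5 µL of a 20 mg/mL acetone solution (10 µg/insect). Solvent-only and untreated controls were included. Larvae were held singly with artificial diet under ambient conditions. Intoxication symptoms were scored at 1, 24 and 48 h, and mortality at 48 h.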

Row | Compound | MIC (Spodoptera exigua [1]) [µg/mL] | Activity (Trichoplusia ni [2]) | Activity (Spodoptera exigua [3]) | Activity (Spodoptera exigua [4]) | Activity (Trichoplusia ni [5]) | Activity (Spodoptera exigua [6]) | Activity (Trichoplusia ni [7]) | Activity (Spodoptera exigua [8]) | Activity (Spodoptera exigua [9]) [%] | Activity (Trichoplusia ni [10]) [%] | Activity (Spodoptera exigua [11])
1 | CC(C)C[C@@H]1NC(=O)[C@H](Cc2ccccc2)N(C)C(=O)[C@H](C)NC(=O)c2ccccc2NC(=O)[C@H](Cc2ccc(O)cc2)N(C)C1=O [CYCLOASPEPTIDE A] (HELM PEPTIDE1{[O=C(c1ccccc1N[*:1])[*:2]].A.[meF].L.[meY]}$PEPTIDE1,PEPTIDE1,1:R1-5:R2$$$V2.0) | > 500 | inactive | Active | inactive | inactive | inactive | Active | – | – | – | –
2 | CC(C)C[C@@H]1NC(=O)[C@H](Cc2ccccc2)N(C)C(=O)[C@H](C)NC(=O)c2ccccc2NC(=O)[C@H](Cc2ccccc2)N(C)C1=O [CYCLOASPEPTIDE E] (HELM PEPTIDE1{[O=C(c1ccccc1N[*:1])[*:2]].A.[meF].L.[meF]}$PEPTIDE1,PEPTIDE1,1:R1-5:R2$$$V2.0) | 10 (≈ 16 µM) | – | Active | – | 15% | – | Active | inactive | 85 | 50 | inactive
3 | CC[C@H]1CCC[C@H](O[C@H]2CC[C@H](N(C)C)[C@@H](C)O2)[C@@H](C)C(=O)C2=C[C@@H]3[C@@H](C=C[C@@H]4C[C@@H](O[C@@H]5O[C@@H](C)[C@H](OC)[C@@H](OC)[C@H]5OC)C[C@@H]34)[C@@H]2CC(=O)O1 [SPINOSYN A] | 0.02 (≈ 0.0273 µM) | – | – | – | – | – | – | – | – | – | –
